Experimental data from ChEMBL document CHEMBL4011643, “Triaryl Benzimidazoles as a New Class of Antibacterial Agents against Resistant Pathogenic Microorganisms” (J Med Chem, 2017).
≈ marks a conversion by molar mass, not a printed value.

Tests used:
Enterococcus faecalis [1] = assay: Antibacterial activity against vancomycin-resistant Enterococcus faecalis NCTC 12201 after 20 hrs by broth microdilution method; assay type: functional; details: NCTC 12201, 20 h
Outline: (§1)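 Broth microdilution in Tryptic Soy Broth; growth read as OD600 after 20 h. MIC taken as the lowest drug concentration giving OD600 below 0.1. Run in triplicate.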

Staphylococcus aureus [2] = assay: Antibacterial activity against methicillin-resistant Staphylococcus aureus EMRSA-15 after 20 hrs by broth microdilution method; assay type: functional; details: EMRSA-15, 20 h; outline: as §1
Klebsiella pneumoniae [3] = assay: Antibacterial activity against Klebsiella pneumoniae NCTC 13368 after 20 hrs in the presence of Pa-beta-N and magnesium ions by broth microdilution method; assay type: functional; details: NCTC 13368, 20 h
Outline: (§2)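 Broth microdilution in Tryptic Soy Broth, done in triplicate. Growth was read as OD600 after 20 h. MIC is the lowest drug concentration giving OD600 below 0.1.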

Klebsiella pneumoniae [4] = assay: Antibacterial activity against Klebsiella pneumoniae NCTC 13368 after 20 hrs by broth microdilution method; assay type: functional; details: NCTC 13368, 20 h; outline: as §2
Klebsiella pneumoniae [5] = assay: Antibacterial activity against Klebsiella pneumoniae M6 after 20 hrs in the presence of PMBN by broth microdilution method; assay type: functional; details: M6, 20 h; outline: as §2
[6] = Cytotoxicity against human HeLa cells assessed as cell viability at 25 uM after 24 hrs by MTT assay; assay type: cell-based; details: read-out: Activity
Outline: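 HeLa cells, 10000 per well, were grown at 37 °C in 5% CO2 and allowed to settle for 24 h. Compound was then added in triplicate for 24 h of continuous exposure. Viability was read by MTT colorimetry, with absorbance at 570 nm.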

[7] = Stabilization of FAM/TAMRA-labeled AT-rich DNA duplex (unknown origin) assessed as change in melting temperature at 1 uM by FRET-based assay
Outline: (§3)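 FRET melting of a FAM/TAMRA-labelled AT-rich oligonucleotide, 400 nM working solution in 50 mM potassium, 50 mM cacodylate, pH 7.4. DNA was annealed at 85 °C for 6 min, then held at 25 °C for 5 h, and mixed 1:1 with sample. Fluorescence was read every 0.5 °C from 30 to 100 °C, with a 30 s hold per step. ΔTm is measured against the blank, in triplicate.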

Enterococcus faecium = assay: Antibacterial activity against vancomycin-resistant Enterococcus faecium NCTC 12204 after 20 hrs by broth microdilution method; assay type: functional; details: NCTC 12204, 20 h; outline: as §1
Enterococcus faecalis [8] = assay: Antibacterial activity against vancomycin-sensitive Enterococcus faecalis NCTC 775 after 20 hrs by broth microdilution method; assay type: functional; details: NCTC 775, 20 h; outline: as §2
Staphylococcus aureus [9] = assay: Antibacterial activity against methicillin-resistant Staphylococcus aureus MRSA252 after 20 hrs by broth microdilution method; assay type: functional; details: MRSA252, 20 h; outline: as §1
Staphylococcus aureus [10] = assay: Antibacterial activity against methicillin-sensitive Staphylococcus aureus ATCC 9144 after 20 hrs by broth microdilution method; assay type: functional; details: ATCC 9144, 20 h; outline: as §2
Acinetobacter baumannii [11] = assay: Antibacterial activity against Acinetobacter baumannii AYE after 20 hrs by broth microdilution method; assay type: functional; outline: as §2
Acinetobacter baumannii [12] = assay: Antibacterial activity against Acinetobacter baumannii AYE after 20 hrs in the presence of Pa-beta-N and magnesium ions by broth microdilution method; assay type: functional; outline: as §2
Acinetobacter baumannii [13] = assay: Antibacterial activity against Acinetobacter baumannii AYE after 20 hrs in the presence of PMBN by broth microdilution method; assay type: functional; outline: as §2
Acinetobacter baumannii [14] = assay: Antibacterial activity against Acinetobacter baumannii ATCC 17978 after 20 hrs by broth microdilution method; assay type: functional; details: ATCC 17978, 20 h; outline: as §2
Acinetobacter baumannii [15] = assay: Antibacterial activity against Acinetobacter baumannii ATCC 17978 after 20 hrs in the presence of Pa-beta-N and magnesium ions by broth microdilution method; assay type: functional; details: ATCC 17978, 20 h; outline: as §2
Acinetobacter baumannii [16] = assay: Antibacterial activity against Acinetobacter baumannii ATCC 17978 after 20 hrs in the presence of PMBN by broth microdilution method; assay type: functional; details: ATCC 17978, 20 h; outline: as §2
Klebsiella pneumoniae [17] = assay: Antibacterial activity against Klebsiella pneumoniae M6 after 20 hrs by broth microdilution method; assay type: functional; details: M6, 20 h; outline: as §2
Klebsiella pneumoniae [18] = assay: Antibacterial activity against Klebsiella pneumoniae M6 after 20 hrs in the presence of Pa-beta-N and magnesium ions by broth microdilution method; assay type: functional; details: M6, 20 h; outline: as §2
Klebsiella pneumoniae [19] = assay: Antibacterial activity against Klebsiella pneumoniae NCTC 13368 after 20 hrs in the presence of PMBN by broth microdilution method; assay type: functional; details: NCTC 13368, 20 h; outline: as §2
Pseudomonas aeruginosa [20] = assay: Antibacterial activity against Pseudomonas aeruginosa PAO1 after 20 hrs by broth microdilution method; assay type: functional; details: PAO1, 20 h; outline: as §2
Pseudomonas aeruginosa [21] = assay: Antibacterial activity against Pseudomonas aeruginosa PAO1 after 20 hrs in the presence of Pa-beta-N and magnesium ions by broth microdilution method; assay type: functional; details: PAO1, 20 h; outline: as §2
Pseudomonas aeruginosa [22] = assay: Antibacterial activity against Pseudomonas aeruginosa PAO1 after 20 hrs in the presence of PMBN by broth microdilution method; assay type: functional; details: PAO1, 20 h; outline: as §2
Pseudomonas aeruginosa [23] = assay: Antibacterial activity against Pseudomonas aeruginosa NCTC 13437 after 20 hrs by broth microdilution method; assay type: functional; details: NCTC 13437, 20 h; outline: as §2
Pseudomonas aeruginosa [24] = assay: Antibacterial activity against Pseudomonas aeruginosa NCTC 13437 after 20 hrs in the presence of Pa-beta-N and magnesium ions by broth microdilution method; assay type: functional; details: NCTC 13437, 20 h; outline: as §2
Pseudomonas aeruginosa [25] = assay: Antibacterial activity against Pseudomonas aeruginosa NCTC 13437 after 20 hrs in the presence of PMBN by broth microdilution method; assay type: functional; details: NCTC 13437, 20 h; outline: as §2
Staphylococcus aureus [26] = assay: Inhibition of Staphylococcus aureus DNA gyrase assessed as reduction in pNO1 supercoiling at 0.5 ug/mL by fluorescent dye-based assay
Outline: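 Supercoiling plate assay run per the kit instructions. S. aureus gyrase was incubated with compound and plasmid pNO1. Negatively supercoiled plasmid was captured by a triplex-forming oligonucleotide, stained with a fluorescent dye and read by fluorescence (excitation 485 nm). Percent inhibition was reported.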

Enterococcus faecalis [27] = assay: Bactericidal activity against vancomycin-resistant Enterococcus faecalis NCTC 12201 assessed as time required to kill bacteria by >6 log10CFU/ml at 4 times MIC by Miles Misra dilution method; assay type: functional
Outline: (§4)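 Flasks of TSB inoculated at ~10^6 cfu/mL, compound added at 4 × MIC, shaken at 200 rpm and 37 °C. Samples taken at 1, 2, 4, 6 and 24 h and plated by Miles Misra dilution for CFU/mL. Bactericidal means a loss of >3 log CFU/mL. Three independent repeats, error bars SD.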

Staphylococcus aureus [28] = assay: Bactericidal activity against methicillin-resistant Staphylococcus aureus EMRSA-15 assessed as time required to kill bacteria by >6 log10CFU/ml at 4 times MIC by Miles Misra dilution method; assay type: functional; outline: as §4
[29] = Stabilization of FAM/TAMRA-labeled AT-rich DNA duplex (unknown origin) assessed as change in melting temperature at 5 uM by FRET-based assay; outline: as §3
Klebsiella pneumoniae [30] = assay: Ratio of MIC for Klebsiella pneumoniae M6 in absence of PMBN to MIC for Klebsiella pneumoniae M6 in presence of PMBN; assay type: functional
Outline: (§5)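 Fold change: MIC without divided by MIC with 30 μg/mL PMBN. Both MICs were by TSB broth microdilution, with an OD600 <0.1 cutoff at 20 h.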

Klebsiella pneumoniae [31] = assay: Ratio of MIC for Klebsiella pneumoniae NCTC 13368 in absence of PMBN to MIC for Klebsiella pneumoniae NCTC 13368 in presence of PMBN; assay type: functional; outline: as §5
Pseudomonas aeruginosa [32] = assay: Ratio of MIC for Pseudomonas aeruginosa PAO1 in absence of PMBN to MIC for Pseudomonas aeruginosa PAO1 in presence of PMBN; assay type: functional; outline: as §5
Pseudomonas aeruginosa [33] = assay: Ratio of MIC for Pseudomonas aeruginosa NCTC 13437 in absence of PMBN to MIC for Pseudomonas aeruginosa NCTC 13437 in presence of PMBN; assay type: functional; outline: as §5
Acinetobacter baumannii [34] = assay: Ratio of MIC for Acinetobacter baumannii AYE in absence of PMBN to MIC for Acinetobacter baumannii AYE in presence of PMBN; assay type: functional; outline: as §5
Acinetobacter baumannii [35] = assay: Ratio of MIC for Acinetobacter baumannii ATCC 17978 in absence of PMBN to MIC for Acinetobacter baumannii ATCC 17978 in presence of PMBN; assay type: functional; outline: as §5
Klebsiella pneumoniae [36] = assay: Ratio of MIC for Klebsiella pneumoniae M6 in absence of Pa-beta-N to MIC for Klebsiella pneumoniae M6 in presence of Pa-beta-N; assay type: functional
Outline: (§6)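 Both MICs were by TSB broth microdilution, with an OD600 <0.1 cutoff at 20 h.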

Klebsiella pneumoniae [37] = assay: Ratio of MIC for Klebsiella pneumoniae NCTC 13368 in absence of Pa-beta-N to MIC for Klebsiella pneumoniae NCTC 13368 in presence of Pa-beta-N; assay type: functional; outline: as §6
Pseudomonas aeruginosa [38] = assay: Ratio of MIC for Pseudomonas aeruginosa NCTC 13437 in absence of Pa-beta-N to MIC for Pseudomonas aeruginosa NCTC 13437 in presence of Pa-beta-N; assay type: functional; outline: as §6
Acinetobacter baumannii [39] = assay: Ratio of MIC for Acinetobacter baumannii AYE in absence of Pa-beta-N to MIC for Acinetobacter baumannii AYE in presence of Pa-beta-N; assay type: functional; outline: as §6
Acinetobacter baumannii [40] = assay: Ratio of MIC for Acinetobacter baumannii ATCC 17978 in absence of Pa-beta-N to MIC for Acinetobacter baumannii ATCC 17978 in presence of Pa-beta-N; assay type: functional; outline: as §6

SMILES: COC(=O)c1ccc2c(c1)nc(C)n2-c1ccc(-c2cccc(NC(=O)c3ccc4nc(C)[nH]c4c3)c2)cn1
- MIC (Enterococcus faecalis [1]): > 32 µg/mL
- MIC (Staphylococcus aureus [2]): > 32 µg/mL

SMILES: COC(=O)c1ccc2c(c1)nc(C)n2-c1ccc(-c2cccc(NC(=O)c3ccc4nc(CCCN(C)C)[nH]c4c3)c2)cn1
- MIC (Enterococcus faecalis [1]): > 128 µg/mL
- MIC (Staphylococcus aureus [2]): > 128 µg/mL

SMILES: Cc1nc2ccc(C(=O)Nc3cccc(-c4ccc(-n5c(C)nc6cc(C(=O)NCCCN(C)C)ccc65)nc4)c3)cc2[nH]1
- MIC (Klebsiella pneumoniae [3]): 32 µg/mL
- MIC (Klebsiella pneumoniae [4]): > 32 µg/mL
- MIC (Klebsiella pneumoniae [5]): 8 µg/mL
- viability at 24 h, 25 µM [6]: > 98%
- deltaTm [7]: 0.4 °C
- MIC (Enterococcus faecalis [1]): 0.25 µg/mL (≈ 0.426 µM)
- MIC (Enterococcus faecium): 0.5 µg/mL (≈ 0.852 µM)
- MIC (Enterococcus faecalis [8]): 0.5 µg/mL (≈ 0.852 µM)
- MIC (Staphylococcus aureus [2]): 0.5 µg/mL (≈ 0.852 µM)
- MIC (Staphylococcus aureus [9]): 2 µg/mL (≈ 3.41 µM)
- MIC (Staphylococcus aureus [10]): 0.25 µg/mL (≈ 0.426 µM)
- MIC (Acinetobacter baumannii [11]): 16 µg/mL (≈ 27.3 µM)
- MIC (Acinetobacter baumannii [12]): 8 µg/mL
- MIC (Acinetobacter baumannii [13]): 8 µg/mL
- MIC (Acinetobacter baumannii [14]): 16 µg/mL (≈ 27.3 µM)
- MIC (Acinetobacter baumannii [15]): 8 µg/mL
- MIC (Acinetobacter baumannii [16]): 8 µg/mL
- MIC (Klebsiella pneumoniae [17]): 32 µg/mL (≈ 54.5 µM)
- MIC (Klebsiella pneumoniae [18]): 8 µg/mL
- MIC (Klebsiella pneumoniae [19]): 16 µg/mL
- MIC (Pseudomonas aeruginosa [20]): > 32 µg/mL
- MIC (Pseudomonas aeruginosa [21]): > 32 µg/mL
- MIC (Pseudomonas aeruginosa [22]): 4 µg/mL
- MIC (Pseudomonas aeruginosa [23]): > 32 µg/mL
- MIC (Pseudomonas aeruginosa [24]): 16 to 32 µg/mL
- MIC (Pseudomonas aeruginosa [25]): 4 µg/mL
- inhibition (Staphylococcus aureus [26]): 65.2%
- Time (Enterococcus faecalis [27]): 2 h
- Time (Staphylococcus aureus [28]): 2 h
- deltaTm [29]: 2.1 °C
- Ratio (Klebsiella pneumoniae [30]): 4
- Ratio (Klebsiella pneumoniae [31]): 4
- Ratio (Pseudomonas aeruginosa [32]): >16
- Ratio (Pseudomonas aeruginosa [33]): >16
- Ratio (Acinetobacter baumannii [34]): 2
- Ratio (Acinetobacter baumannii [35]): 2
- Ratio (Klebsiella pneumoniae [36]): >=4
- Ratio (Klebsiella pneumoniae [37]): 2 - 4
- Ratio (Pseudomonas aeruginosa [38]): 2 - 4
- Ratio (Acinetobacter baumannii [39]): 2 - 4
- Ratio (Acinetobacter baumannii [40]): 2 - 4

SMILES: Cc1nc2ccc(-c3cccc(-c4ccc(-n5c(C)nc6cc(C(=O)NCCCN(C)C)ccc65)nc4)c3)cc2[nH]1
- viability at 24 h, 25 µM [6]: 62%
- MIC (Enterococcus faecalis [1]): 64 µg/mL (≈ 118 µM)
- MIC (Enterococcus faecium): 64 µg/mL (≈ 118 µM)
- MIC (Enterococcus faecalis [8]): 64 µg/mL (≈ 118 µM)
- MIC (Staphylococcus aureus [2]): > 128 µg/mL
- MIC (Staphylococcus aureus [9]): > 128 µg/mL
- MIC (Staphylococcus aureus [10]): > 128 µg/mL
